Source: ChEMBL document CHEMBL5126632, “Balancing Affinity, Selectivity, and Cytotoxicity of Hydrazone-Based G-Quadruplex Ligands for Activation of Interferon β Genes in Cancer Cells” (J Med Chem, 2022)

Experiments:
Quadruplex DNA [1] = experiment: Stabilization of c-myc G4 quadruplex d(TTAGGGTTAGGGTTAGGGTTAGGGTT) DNA (unknown origin) assessed as thermal stability by measuring difference in melting temperature t1/2 by circular dichroism spectroscopy (reference value: 72 +/- 0.5 degC); assay type: nucleic-acid assay
Quadruplex DNA [2] = experiment: Stabilization of c-kit1 G4 quadruplex d(DNA AGGGAGGGCGCTGGGAGGAGGG) DNA (unknown origin) assessed as thermal stability by measuring difference in melting temperature t1/2 by circular dichroism spectroscopy (reference value: 54 +/- 0.5 degC); assay type: nucleic-acid assay
Quadruplex DNA [3] = experiment: Stabilization of c-kit2 G4 quadruplex d(CGGGCGGGCGCTAGGGAGGGT) DNA (unknown origin) assessed as thermal stability by measuring difference in melting temperature t1/2 by circular dichroism spectroscopy (reference value: 61.5 +/- 0.5 degC); assay type: nucleic-acid assay
Quadruplex DNA [4] = experiment: Stabilization of human Tel26 G4 quadruplex DNA assessed as thermal stability by measuring difference in melting temperature t1/2 by circular dichroism spectroscopy; assay type: nucleic-acid assay
[5] = Stabilization of d(CGC GAA TTC GCG TIT CGC GAA TTC GCG) DNA hairpin (unknown origin) assessed as thermal stability by measuring difference in melting temperature t1/2 by circular dichroism spectroscopy (reference value: 75.4 +/- 0.2 degC)
In short: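 CD melting of 15 μM annealed hairpin duplex in 5 mM K phosphate pH 7.0 with 20 mM KCl, with or without ligand at 2 molar equiv added to the folded DNA. The signal was followed at 252 nm from 20 to 100 °C at 1 °C/min, with T1/2 taken from a curve fit. ΔT1/2 is relative to DNA alone; duplicate runs, averaged.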

U2OS [6] = experiment: Cytotoxicity against human U2OS cells assessed as cell survival preincubated for 24 hrs with compound further incubated for 48 hrs in drug free medium by MTT assay; assay type: functional, cell-based
In short: (§1)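 Exponentially growing cells seeded and treated 24 h after seeding with increasing concentrations for 24 h. Cells then recovered 48 h in drug-free medium. MTT added for 1 h at 37 °C, formazan dissolved in DMSO, absorbance read at 540 nm. IC50 from linear regression. Means ± SEM of two independent experiments in triplicate.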

U2OS [7] = experiment: Induction of DNA damage in human U2OS cells assessed as increase in gammaH2AX phosphorylation at S139 incubated for 24 hrs by immunofluorescence microscopy; assay type: functional, cell-based; details: read-out: IC50 (the source's name)
In short: (§2)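 U2OS cells treated 24 h. Fixed with 4% formaldehyde, permeabilized with 0.5% Triton X-100, blocked with 8% BSA, stained with anti-γH2AX (1:500) and Alexa Fluor 594 secondary, DAPI counterstain. Fluorescence microscopy signal quantified as fold over untreated.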

U2OS [8] = experiment: Induction of DNA damage in human U2OS cells assessed as fold increase in gammaH2AX phosphorylation at […] by measuring fold change at 10 uM incubated for 24 hrs by immunofluorescence microscopy; assay type: functional; in short: as §2
[9] = Stabilization of F-c-kit1-T (unknown origin) assessed as difference in melting temperature t1/2 in presence of d(CGC GAA TTC GCG TIT CGC GAA TTC GCG) DNA hairpin (unknown origin) measured at 1:15 G4 to hairpin DNA ratio by FRET assay
In short: (§3)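 FRET melting of 0.2 μM prefolded FAM/TAMRA dual-labelled c-kit1 G4 in 5 mM K phosphate pH 7.0 with 20 mM KCl. Ligand was added at 2 molar equiv, with unlabelled hairpin competitor at 3 or 10 μM final (15 or 50 equiv relative to G4). FAM emission was read at 520 nm (excitation 492 nm) while heating at 0.2 °C/min over 15–90 °C. ΔT1/2 is relative to no ligand; at least duplicate, averaged.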

Quadruplex DNA [10] = experiment: Binding affinity to c-kit1 G4 quadruplex d(DNA AGGGAGGGCGCTGGGAGGAGGG) DNA (unknown origin) assessed as dissociation constant by Microscale thermophoresis analysis; assay type: nucleic-acid assay
In short: (§4)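 MST with Cy5.5-labelled G4 oligonucleotide held at 20 nM, folded in 5 mM potassium phosphate pH 7.0 with 20 mM KCl plus 0.1% Tween. Ligand in 1:2 serial dilution mixed 1:1 with DNA, 20% DMSO final. Kd taken from binding curves.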

Quadruplex DNA [11] = experiment: Stabilization of F-c-kit1-T quadruplex DNA (unknown origin) by measuring difference in melting temperature t1/2 by FRET assay; assay type: nucleic-acid assay
In short: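 FRET melting of 0.2 μM prefolded FAM/TAMRA-labelled c-kit1 in 5 mM potassium phosphate pH 7.0 with 20 mM KCl, with ligand at 2 molar equiv. Unlabelled hairpin competitor added at 3 or 10 μM (15 or 50 equiv). FAM emission at 520 nm (excitation 492 nm) followed from 15 to 90 °C at 0.2 °C/min. ΔT1/2 versus no ligand. At least duplicate.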

[12] = Stabilization of F-c-kit1-T (unknown origin) assessed as difference in melting temperature t1/2 in presence of d(CGC GAA TTC GCG TIT CGC GAA TTC GCG) DNA hairpin (unknown origin) measured at 1:50 G4 to hairpin DNA ratio by FRET assay; in short: as §3
Quadruplex DNA [13] = experiment: Stabilization of G4 quadruplex DNA in human U2OS cells assessed as BG4 foci formation by measuring fold increase in G4 structure at 10 uM by immunofluorescence microscopy; assay type: cell-based
In short: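 U2OS cells on coverslips treated for […]. Fixed in methanol/acetic acid 3:1, permeabilized with 0.1% Triton X-100, blocked in 2% milk. Stained with 0.5 μg BG4 for 2 h, then anti-FLAG and Alexa Fluor 488 secondary. Signal quantified as fold over untreated.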

[14] = Genotoxicity in mouse MNMCA1 cells assessed as induction of micronuclei formation measured after 24 hrs by DAPI staining based analysis; assay type: toxicity, cell-based; details: mnmca1, 24 h
[15] = Cytotoxicity against mouse MNMCA1 cells assessed as cell survival preincubated for 24 hrs with compound further incubated for 48 hrs in drug free medium by MTT assay; assay type: functional, cell-based; in short: as §1
Quadruplex DNA [16] = experiment: Binding affinity to c-kit2 G4 quadruplex d(CGGGCGGGCGCTAGGGAGGGT) DNA (unknown origin) assessed as dissociation constant by Microscale thermophoresis analysis; assay type: nucleic-acid assay; in short: as §4
Quadruplex DNA [17] = experiment: Binding affinity toc-myc G4 quadruplex d(TTAGGGTTAGGGTTAGGGTTAGGGTT) DNA (unknown origin) assessed as dissociation constant by Microscale thermophoresis analysis; assay type: nucleic-acid assay; in short: as §4
Quadruplex DNA [18] = experiment: Displacement of thiazole orange from c-kit1 G4 quadruplex d(DNA AGGGAGGGCGCTGGGAGGAGGG) DNA (unknown origin) assessed as relative affinity by fluorescent intercalator displacement assay; assay type: nucleic-acid assay
In short: (§5)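 G4 DNA at 0.25 μM with 0.5 μM thiazole orange in 5 mM potassium phosphate pH 7.0 containing 20 mM KCl (LiCl for c-myc), 20 °C. Ligand titrated from 0.5 to 20 molar equiv with 3 min equilibration per addition. Excitation 485 nm, emission 500–650 nm. %displacement = 100 − (F/F0×100); DC50 is the concentration displacing 50% TO. Duplicate titrations.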

Quadruplex DNA [19] = experiment: Displacement of thiazole orange from c-kit2 G4 quadruplex d(CGGGCGGGCGCTAGGGAGGGT) DNA (unknown origin) assessed as relative affinity by fluorescent intercalator displacement assay; assay type: nucleic-acid assay; in short: as §5
Quadruplex DNA [20] = experiment: Displacement of thiazole orange from c-myc G4 quadruplex d(TTAGGGTTAGGGTTAGGGTTAGGGTT) DNA (unknown origin) assessed as relative affinity by fluorescent intercalator displacement assay; assay type: nucleic-acid assay; in short: as §5

SMILES	ΔTm (Quadruplex DNA [1])	ΔTm (Quadruplex DNA [2])	ΔTm (Quadruplex DNA [3])	ΔTm (Quadruplex DNA [4])	ΔTm [5]	IC50 (U2OS [6])	EC50 (U2OS [7])	fold change (FC) (U2OS [8])	ΔTm [9]	Kd (Quadruplex DNA [10])	ΔTm (Quadruplex DNA [11])	ΔTm [12]	fold change (FC) (Quadruplex DNA [13])	fold change (FC) [14]	IC50 [15]	Kd (Quadruplex DNA [16])	Kd (Quadruplex DNA [17])	IC50 (Quadruplex DNA [18])	IC50 (Quadruplex DNA [19])	IC50 (Quadruplex DNA [20])
Cc1ccc(-c2nc3n(ccc4nc(-c5ccc(C)cc5)c(/C=N/NC(=N)N)n43)c2C=O)cc1	4.6 °C	6.1 °C	16.2 °C	2.1 °C	2.3 °C															
N=C(N)N/N=C/c1c(-c2ccccc2)nc2n1ccc1nc(-c3ccc(Cl)cc3)c(/C=N/NC(=N)N)n12	17.6 °C	21.4 °C	> 30 °C	5 °C	2.3 °C															
Cc1ccc(-c2nc3n(ccc4nc(-c5ccccc5)c(/C=N/NC(=N)N)n43)c2C=O)cc1	3.1 °C	6.6 °C	20.8 °C	3.8 °C	1.2 °C															
Clc1ccc(-c2nc3ccn4c(/C=N/NC5=NCCN5)c(-c5ccccc5)nc4n3c2/C=N/NC2=NCCN2)cc1	7.4 °C	15.5 °C	22 °C	6.3 °C	1.2 °C	20200 nM	20000 nM	1.37	21.4 °C	380 nM	24.6 °C	19.6 °C	0.77	0.4	23500 nM	490 nM	3000 nM	2700 nM	1700 nM	1800 nM
C(=N\NC1=NCCN1)/c1c(-c2ccsc2)nc2n1ccc1nc(-c3ccsc3)c(/C=N/NC3=NCCN3)n12	4.7 °C	10.3 °C	14.9 °C	3.8 °C	2 °C															
Cc1ccc(-c2nc3n(ccc4nc(-c5ccc(C)cc5)c(/C=N/NC5=NCCN5)n43)c2C=O)cc1	1.5 °C	3.8 °C	6.8 °C	1.3 °C	0 °C															
NCCOc1cc(C(=O)Nc2cc(OCCN)c3ccccc3n2)nc(C(=O)Nc2cc(OCCN)c3ccccc3n2)c1 [PYRIDOSTATIN]															27000 nM					
Cc1ccc(-c2nc3n(ccc4nc(-c5ccc(C)cc5)c(/C=N/NC5=NCCN5)n43)c2/C=N/NC2=NCCN2)cc1	8.5 °C	17.1 °C	26.5 °C	4.5 °C	2.4 °C															
Cc1ccc(-c2nc3ccn4c(/C=N/NC5=NCCN5)c(-c5ccccc5)nc4n3c2/C=N/NC2=NCCN2)cc1	9.1 °C	15.2 °C	> 30 °C	5.3 °C	1.1 °C	108000 nM	100000 nM	1.45	21.4 °C	120 nM	22.4 °C	20.2 °C	2.4	0.4	28600 nM	130 nM		1300 nM	1200 nM	1300 nM
Cc1ccc(-c2nc3n(ccc4nc(-c5ccc(C)cc5)c(/C=N/NC(=N)N)n43)c2/C=N/NC(=N)N)cc1	15.6 °C	18.5 °C	> 30 °C	5.5 °C	4.1 °C															
